From ChEMBL document CHEMBL1152689, “Synthesis, tautomerism, and antimicrobial, anti-HCV, anti-SSPE, antioxidant, and antitumor activities of arylazobenzosuberones” (Bioorg Med Chem, 2009)
In brackets after ≈: the same amount, converted by molar mass. Activity calls are given as the source filed them. No cut-off for these calls is given here.

test system: Measles morbillivirus; assay: Antiviral activity against Measles virus infected in intracranially dosed hamster assessed as inhibition of subacute sclerosing panencephalitis; assay type: functional
Procedure, shortened: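 Hamsters under ether anesthesia injected intracranially, into the subarachnoid space at 2 mm depth, at 5, 10 and 20 mg/kg/day for 10 days. Four animals per group sacrificed on days 1–20. Brains homogenized in PBS and centrifuged, supernatant deproteinized with ethanol, then MIC in brain tissue determined by HPLC and bioassay.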

SMILES | MIC [µg/mL]
O=C1/C(=N/Nc2ccccc2)CCCc2ccccc21 | 6.12 (≈ 23.2 µM)
COc1ccc(N/N=C2\CCCc3ccccc3C2=O)cc1 | 6.01 (≈ 20.4 µM)
NC(=O)c1ncn([C@@H]2O[C@H](CO)[C@@H](O)[C@H]2O)n1 [RIBAVIRIN] | 77.9 (≈ 319 µM)

target: T1, DNA topoisomerase 1 (Homo sapiens) (UniProt P11387); assay: Inhibition of topoisomerase 1 relative to etoposide
T1 sequence (whole entry): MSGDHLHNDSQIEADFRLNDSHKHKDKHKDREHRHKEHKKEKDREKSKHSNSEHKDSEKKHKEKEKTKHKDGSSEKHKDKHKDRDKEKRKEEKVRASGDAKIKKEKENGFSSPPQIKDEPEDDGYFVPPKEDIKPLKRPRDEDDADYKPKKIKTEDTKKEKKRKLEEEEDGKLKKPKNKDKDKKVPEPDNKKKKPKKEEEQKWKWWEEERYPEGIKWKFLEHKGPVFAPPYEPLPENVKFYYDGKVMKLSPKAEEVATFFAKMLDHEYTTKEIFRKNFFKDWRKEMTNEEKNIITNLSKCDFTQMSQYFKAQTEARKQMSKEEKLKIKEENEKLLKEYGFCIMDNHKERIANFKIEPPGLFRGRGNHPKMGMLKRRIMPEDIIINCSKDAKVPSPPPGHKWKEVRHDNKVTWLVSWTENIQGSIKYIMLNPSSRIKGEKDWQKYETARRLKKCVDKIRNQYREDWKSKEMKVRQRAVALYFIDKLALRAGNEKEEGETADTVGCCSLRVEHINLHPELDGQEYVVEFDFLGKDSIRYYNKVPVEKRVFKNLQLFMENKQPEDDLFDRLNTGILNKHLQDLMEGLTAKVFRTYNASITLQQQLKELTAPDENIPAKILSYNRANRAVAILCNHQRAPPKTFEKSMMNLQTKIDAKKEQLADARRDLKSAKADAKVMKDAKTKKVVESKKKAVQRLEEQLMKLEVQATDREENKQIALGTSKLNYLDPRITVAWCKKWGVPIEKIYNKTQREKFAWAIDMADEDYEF

SMILES | Ratio
O=C1/C(=N/Nc2ccccc2)CCCc2ccccc21 | 4.3
COc1ccc(N/N=C2\CCCc3ccccc3C2=O)cc1 | 4.8

test system: Radical scavenging activity; assay: Antioxidant activity assessed as DPPH free radical scavenging activity by measuring reduction in DPPH absorbance by ELISA relative to untreated control; assay type: functional; set-up: concentration or dose not given beside the values
Procedure, shortened: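 Test compounds dissolved in DMSO, ascorbic acid standard in water, both serially diluted. 10 µl sample added to 90 µl of 100 µM DPPH in methanol and kept in the dark at 37 °C for 30 min. Absorbance read at 515 nm. Blank is DMSO plus DPPH. % reduction = (A_B − A_A)/A_B × 100. Run in triplicate.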

SMILES | Activity [%]
COc1ccc(N/N=C2\CCCc3ccccc3C2=O)cc1 | 83.9
O=C1O[C@H]([C@@H](O)CO)C(O)=C1O | 79

test system: Hepatitis C virus; assay: Antiviral activity against HCV by cell based replicon assay; assay type: functional, Hepacivirus hominis
Procedure, shortened: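 HCV replicon cells plated at 1×10^4 per well. Next day incubated at 37 °C with serially diluted compound in DMEM with 2% FBS and 0.5% DMSO. HCV RNA copy number measured by quantitative RT-PCR on total cellular RNA. Each point is the average of five replicates. Cytotoxicity measured by MTS in parallel.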

SMILES | MIC [µg/mL]
O=C1/C(=N/Nc2ccccc2)CCCc2ccccc21 | 1.07 (≈ 4.05 µM)
COc1ccc(N/N=C2\CCCc3ccccc3C2=O)cc1 | 1.01 (≈ 3.43 µM)
NC(=O)c1ncn([C@@H]2O[C@H](CO)[C@@H](O)[C@H]2O)n1 [RIBAVIRIN] | 16.1 (≈ 66.1 µM)

test system: not listed separately; assay: Antioxidant activity assessed as inhibition of peroxynitrite-mediated 3-nitrotyrosine formation by HPLC; assay type: functional
Procedure, shortened: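 Tyrosine and peroxynitrite, each 100 µM, reacted with compound at 0–300 µM in 100 mM phosphate buffer pH 7.4 at 37 °C for 15 min. Peroxynitrite made from acidified H2O2 plus KNO2, quenched with NaOH, and kept on ice no longer than 30 min before use.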

SMILES | IC50 [µM]
O=C1/C(=N/Nc2ccccc2)CCCc2ccccc21 | 56
Cc1c(C)c2c(c(C)c1O)CCC(C)(C(=O)O)O2 (configuration not stated) [TROLOX] | 58.4
COc1ccc(N/N=C2\CCCc3ccccc3C2=O)cc1 | 54.2

target: DNA topoisomerase 2-alpha (Mus musculus) (UniProt Q01320); assay: Inhibition of topoisomerase 2 from mouse P388 cells assessed as relaxation of pBR322 DNA by agarose gel electrophoresis relative to etoposide; assay type: cell-based
Sequence (Q01320 whole entry): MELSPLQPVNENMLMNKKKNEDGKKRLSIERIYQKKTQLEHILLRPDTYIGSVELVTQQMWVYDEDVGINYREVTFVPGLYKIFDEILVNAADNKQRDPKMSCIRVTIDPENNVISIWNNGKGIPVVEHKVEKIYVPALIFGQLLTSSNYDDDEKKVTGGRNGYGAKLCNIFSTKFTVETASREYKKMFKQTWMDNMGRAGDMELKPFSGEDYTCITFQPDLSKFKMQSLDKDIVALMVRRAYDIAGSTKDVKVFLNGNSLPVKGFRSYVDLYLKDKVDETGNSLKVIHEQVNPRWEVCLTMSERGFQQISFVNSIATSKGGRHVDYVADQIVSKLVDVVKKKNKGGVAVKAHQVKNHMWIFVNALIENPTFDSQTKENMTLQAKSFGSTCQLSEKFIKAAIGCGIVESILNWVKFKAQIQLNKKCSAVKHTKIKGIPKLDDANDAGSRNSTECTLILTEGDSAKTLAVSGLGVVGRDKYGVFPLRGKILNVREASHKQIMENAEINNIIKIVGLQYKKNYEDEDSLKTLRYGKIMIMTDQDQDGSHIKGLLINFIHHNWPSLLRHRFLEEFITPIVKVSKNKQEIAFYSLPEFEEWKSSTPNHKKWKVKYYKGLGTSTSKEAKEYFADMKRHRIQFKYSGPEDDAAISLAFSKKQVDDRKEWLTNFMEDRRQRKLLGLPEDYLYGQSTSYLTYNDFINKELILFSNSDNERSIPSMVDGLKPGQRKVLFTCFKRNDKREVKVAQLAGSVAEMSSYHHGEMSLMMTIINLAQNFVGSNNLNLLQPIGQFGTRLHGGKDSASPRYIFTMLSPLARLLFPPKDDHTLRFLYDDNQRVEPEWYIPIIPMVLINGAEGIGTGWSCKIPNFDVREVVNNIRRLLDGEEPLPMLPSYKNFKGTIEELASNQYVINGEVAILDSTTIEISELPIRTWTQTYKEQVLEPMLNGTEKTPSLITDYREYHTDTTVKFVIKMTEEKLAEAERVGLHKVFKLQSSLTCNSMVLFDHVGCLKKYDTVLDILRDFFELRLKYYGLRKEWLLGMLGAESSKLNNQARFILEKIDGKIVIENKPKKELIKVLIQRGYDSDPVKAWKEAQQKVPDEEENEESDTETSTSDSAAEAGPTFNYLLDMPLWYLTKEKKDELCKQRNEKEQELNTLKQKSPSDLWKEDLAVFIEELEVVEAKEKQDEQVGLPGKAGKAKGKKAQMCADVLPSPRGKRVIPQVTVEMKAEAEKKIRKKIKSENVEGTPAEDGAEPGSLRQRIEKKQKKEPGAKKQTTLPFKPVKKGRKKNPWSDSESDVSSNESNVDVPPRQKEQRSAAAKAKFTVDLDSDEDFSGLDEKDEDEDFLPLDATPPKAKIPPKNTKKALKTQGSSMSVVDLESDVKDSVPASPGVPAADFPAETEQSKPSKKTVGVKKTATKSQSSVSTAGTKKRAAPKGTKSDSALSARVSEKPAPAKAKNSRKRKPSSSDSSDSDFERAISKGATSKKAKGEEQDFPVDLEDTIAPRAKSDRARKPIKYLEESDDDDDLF
Procedure, shortened: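 Topoisomerase II purified from P388 cells. One unit relaxes 0.125 µg supercoiled pBR322 DNA, incubated with or without inhibitor at 30 °C for 1 h in 50 mM Tris-HCl pH 8.0, 100 mM KCl, 10 mM MgCl2, 0.5 mM DTT, 1 mM ATP and 30 µg/ml BSA. Products run on 0.7% agarose in TBE, stained with ethidium bromide and imaged under UV.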

SMILES | Ratio
O=C1/C(=N/Nc2ccccc2)CCCc2ccccc21 | 4.4
COc1ccc(N/N=C2\CCCc3ccccc3C2=O)cc1 | 4.9

test system: MC-38; assay: Antitumor activity against mouse Colon 38 cells implanted in iv dosed C57BL/6 mouse administered as single dose; assay type: functional, organism-based
Procedure, shortened: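 Female C57BL/6 mice, 6 weeks old, given about 30 mg Colon 38 tumor tissue s.c. in the flank. Randomized into groups of n = 5 when tumors reached about 300 mm3 (day 1). Compound in 5% glucose given as a single iv tail-vein dose on day 1; controls received 5% glucose. Tumor volume = (length × width²)/2 and body weight tracked.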

SMILES | Activity
O=C1/C(=N/Nc2ccccc2)CCCc2ccccc21 | Active
COc1ccc(N/N=C2\CCCc3ccccc3C2=O)cc1 | Active
